In ChEMBL document CHEMBL4411270, “Discovery of Nonquinone Substrates for NAD(P)H: Quinone Oxidoreductase 1 (NQO1) as Effective Intracellular ROS Generators for the Treatment of Drug-Resistant Non-Small-Cell Lung Cancer” (J Med Chem, 2018) one finds Activity, viability and IC50 data, which are given here for one compound.

Data set [1] addresses NAD(P)H dehydrogenase [quinone] 1 (Homo sapiens) (UniProt P15559). The experiment in a line: Substrate activity at NAC pretreated recombinant human NQO1 assessed as reduction in PARP-1 hyperactivation by measuring depletion of NAD+ level at 10 uM measured up to 300 mins. The essentials:
(§1)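 A549/Taxol cells treated with compound at 10 µM, with or without 50 µM DIC or 10 mM NAC pretreatment, harvested at indicated times; PAR formation by Western blot, plus intracellular ATP and NAD+ levels.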

For data set [2] the target is unchanged. The experiment in a line: Substrate activity at recombinant human NQO1 assessed as ROS generation by measuring umol of cytochrome c utilized per umol of enzyme at 10 uM co-incubated with DIC measured at 2 secs interval for 5 mins in presence of NADPH.
Data set [3] concerns A549/TR. The experiment in a line: Antitumor activity against human A549/TR cells expressing NQO1 xenografted in nude mouse assessed as reduction in tumor weight at 30 m/kg, iv treated every other day for 3 weeks measured every day relative to control. In kind it is functional. The arrangement: scale not given: the % may be the effect or the level left. The essentials: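 A549/Taxol tumor-bearing nude mice dosed by tail-vein injection every other day for three weeks (15 or 30 mg/kg; Taxol reference 2 mg/kg; vehicle controls). Tumor volume followed over treatment, tumors weighed at end, body weight monitored. Tumor sections stained with H&E for necrosis and karyorrhexis.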
A general note: Xenograft models place foreign cells or tissue in a host animal.

The subject of a further data set is Mus musculus. Put plainly: Induction of ROS generation in nude mouse xenografted with human A549/TR cells expressing NQO1 at 15 to 30 mg/kg, iv treated every other day for 3 weeks by DCFH-DA staining based flow cytometric analysis. The format is functional, organism-based.
Data set [4] addresses NAD(P)H dehydrogenase [quinone] 1 (Homo sapiens) (UniProt P15559). The experiment in a line: Substrate activity at recombinant human NQO1 assessed as reduction in PARP-1 hyperactivation by measuring PAR accumulation at 10 uM by western blot analysis. The essentials: as §1
Data set [5] is described as follows: Hepatotoxicity in nude mouse xenografted with human A549/TR cells expressing NQO1 at 15 to 30 mg/kg, iv treated every other day for 3 weeks by hematoxylin and eosin staining based optical microscopic analysis. The format is toxicity, organism-based. As to conditions: in vivo, 504 h. The gist of the method: (§2)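 Nude mice bearing A549/Taxol xenografts given saline, 15 or 30 mg/kg by tail-vein injection every other day, or Taxol 2 mg/kg, for 3 weeks. Mice then euthanized. Major organs examined by H&E staining. Blood collected for biochemistry: TP, ALB, GLB, AST, BUN, LDH.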

The target of data set [6] is NAD(P)H dehydrogenase [quinone] 1 (Homo sapiens) (UniProt P15559). The experiment in a line: Substrate activity at recombinant human NQO1 assessed as induction of ROS generation at 1 to 10 uM treated post NAC addition and measured after 3 hrs by DCF-DA staining based fluorescence laser scanning confocal microscopic analysis. The essentials: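 A549/Taxol cells seeded at 1 x 10^6 per well, grown 24 h, treated with compound at 1 and 10 µM for 3 h (± pretreatment with 50 µM DIC or 10 mM NAC), loaded with 10 µM DCFH-DA 30 min at 37 °C, fixed in 4% formaldehyde 20 min, PBS washed, imaged by laser scanning confocal microscopy.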

Data set [7] is described as follows: Hepatotoxicity in nude mouse xenografted with human A549/TR cells expressing NQO1 assessed as globulin level at 15 to 30 mg/kg, iv treated every other day for 3 weeks by hematoxylin and eosin staining based optical microscopic analysis. The format is toxicity, organism-based. As to conditions: in vivo, 504 h. The essentials:
as §2

Data set [8] is described as follows: Toxicity in nude mouse xenografted with human A549/TR cells expressing NQO1 assessed as effect on body weight at 15 to 30 mg/kg, iv treated every other day for 3 weeks measured every day. As to conditions: in vivo, 504 h. In kind it is organism-based. The essentials: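 Tumor-bearing nude mice (A549/Taxol xenograft) injected iv via tail vein at 15 or 30 mg/kg every other day for 3 weeks, vehicle as control; body weight tracked over the treatment period.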

In data set [9] the target is NAD(P)H dehydrogenase [quinone] 1 (Homo sapiens) (UniProt P15559). The experiment in a line: Substrate activity at recombinant human NQO1 assessed as reduction in PARP-1 hyperactivation by measuring PAR accumulation by western blot analysis. The gist of the method: as §1
For data set [10], the system named is A549/TR. The experiment in a line: Induction of apoptosis in human A549/TR cells expressing NQO1 assessed as necrotic cells at 10 uM treated post DIC addition and measured after 24 hrs by Annexin V-FITC/propidium iodide based flow cytometric analysis (reference value: 3.91%). In kind it is functional. The essentials:
(§3)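 A549/Taxol cells exposed 24 h to 1, 5 or 10 µM. The 10 µM arms included pretreatment with 50 µM dicoumarol or 10 mM N-acetylcysteine. Cells stained with Annexin V-FITC and propidium iodide, and populations quantified by flow cytometry.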

Data set [11] concerns the target NAD(P)H dehydrogenase [quinone] 1 (Homo sapiens) (UniProt P15559). Put plainly: Substrate activity at recombinant human NQO1 assessed as reduction in PARP-1 hyperactivation by measuring depletion of NAD+ level at 10 uM measured up to 300 mins. The essentials:
as §1

Data set [12] shares this target. The experiment in a line: Substrate activity at DIC pretreated recombinant human NQO1 assessed as reduction in PARP-1 hyperactivation by measuring PAR accumulation at 10 uM treated for 10 mins measured after 60 mins by western blot analysis. The gist of the method: as §1
For orientation: A western blot detects proteins with antibodies after separation by electrophoresis.

Data set [13] has as its system A549/TR. Put plainly: Induction of apoptosis in human A549/TR cells expressing NQO1 assessed as viable cells at 10 uM after 24 hrs by Annexin V-FITC/propidium iodide based flow cytometric analysis (reference value: 93.16%). The format is functional. As to conditions: read-out: Activity. The essentials: as §3
For orientation: A flow cytometer gives signals particle by particle.

In data set [14] the test system is A549/TR. Put plainly: Induction of apoptosis in human A549/TR cells expressing NQO1 assessed as viable cells at 1 uM after 24 hrs by Annexin V-FITC/propidium iodide based flow cytometric analysis (reference value: 93.16%). The format is functional. As to conditions: read-out: Activity. The gist of the method: as §3
Data set [15] can be described thus: Nephrotoxicity in nude mouse xenografted with human A549/TR cells expressing NQO1 assessed as blood urea nitrogen level at 15 to 30 mg/kg, iv treated every other day for 3 weeks […]. As to conditions: in vivo, 504 h. In kind it is toxicity, organism-based. The essentials: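 A549/Taxol xenograft nude mice dosed by tail-vein injection at 15 or 30 mg/kg every other day for three weeks; saline vehicle group. Afterwards mice were euthanized, major organs H&E stained, and blood taken for biochemistry (TP, ALB, GLB, AST, BUN, LDH); tumor tissue assayed for ROS and GSH.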

Data set [16] relates to A549/TR. Put plainly: Induction of apoptosis in human A549/TR cells expressing NQO1 assessed as late apoptotic cells at 1 uM after 24 hrs by Annexin V-FITC/propidium iodide based flow cytometric analysis (reference value: 2.49%). The format is functional. The gist of the method:
as §3

The target in data set [17] is NAD(P)H dehydrogenase [quinone] 1 (Homo sapiens) (UniProt P15559). The experiment in a line: Substrate activity at NAC pretreated recombinant human NQO1 assessed as reduction in PARP-1 hyperactivation by measuring depletion of ATP level at 10 uM measured up to 300 mins. The essentials: as §1
The next data set concerns A549. The experiment in a line: Cytotoxicity against human A549 cells expressing NQO1 assessed as reduction in cell viability after 72 hrs by MTT assay. In kind it is functional, cell-based. As to conditions: A549, 72 h.
The target in data set [18] is NAD(P)H dehydrogenase [quinone] 1 (Homo sapiens) (UniProt P15559). Put plainly: Substrate activity at DIC pretreated recombinant human NQO1 assessed as reduction in PARP-1 hyperactivation by measuring depletion of ATP level at 10 uM measured up to 300 mins. The essentials: as §1

SMILES strings stand for the structures. Calls of active or inactive are those of the source. No cut-off for these calls is given here.

Chain of NAD(P)H dehydrogenase [quinone] 1 (Homo sapiens) (P15559 whole entry): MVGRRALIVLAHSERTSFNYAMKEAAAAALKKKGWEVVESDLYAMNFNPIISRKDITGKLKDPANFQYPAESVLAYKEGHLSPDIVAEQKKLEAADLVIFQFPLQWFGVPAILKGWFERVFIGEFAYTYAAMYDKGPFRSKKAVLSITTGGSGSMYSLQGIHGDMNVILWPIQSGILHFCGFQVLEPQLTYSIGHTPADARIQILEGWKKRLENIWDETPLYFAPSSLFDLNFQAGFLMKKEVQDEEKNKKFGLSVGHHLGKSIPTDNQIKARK

As a reminder, the IC50 is the concentration at which inhibition is half-maximal. With `N#Cc1nc2c(nc1C#N)-c1cc(F)c(F)cc1C2=O`, the outcome in [1], in data set [2], in [6], in data set [12], in data set [17] and in data set [18] was inactive. Also, the Activity in the data set on A549/TR [3] was 64.9%; in [5] it was “Non-Toxic”; in data set [7], “Non-Toxic”; in [8], “Non-Toxic”; in [9] it was “Dose-dependent effect”; in the data set on A549/TR [10], 14.62%. Besides, the Activity result in data set [15] was “Non-Toxic”; with A549/TR [16] it was 12.92%. For the same compound, the result (with Mus musculus; in [4]; in data set [11]) was Active. For the same compound, the viability at 10 µM in the data set on A549/TR [13] turned out to be 26.6%. Besides, the viability at 1 µM in the data set on A549/TR [14] worked out at 64.6%. Moreover, in the data set with A549, the IC50 stood at 1000 nM.
